# Measurements: PMC6594083 (Diabetes, Obesity & Metabolism, 2019)
# Values joined by “and” are separate entries in the source; they are usually repeats but may differ in a detail not shown here. Identical values can stand only once. Like-named read-outs stand apart in the source and are kept apart here.
# Assays:
# Format in all cases: in vivo, human (Japanese patients)
# [1] = test system: Japanese patients with type 1 diabetes mellitus; assay: Concomitant insulin daily dose; settings: day 14
# Summary of the method: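 Japanese type 1 diabetes patients on insulin; randomized, double-blind, placebo-controlled. Insulin was adjusted by usual clinical practice on physician instruction, with a cut considered if self-monitored glucose fell below 80 mg/dL. Basal, bolus and total daily units recorded; change from baseline to day 14.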
# [2] = test system: Japanese patients with type 1 diabetes mellitus; assay: Safety: treatment-emergent adverse events incl. hypoglycaemia
# Summary of the method: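 Self-monitored blood glucose was checked four times daily, before each meal and at bedtime. A value ≤70 mg/dL (≤3.89 mmol/L) was recorded as a hypoglycaemia adverse event. Adverse events were coded by MedDRA version 18.0 in all dosed patients.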
# [3] = test system: Japanese patients with type 1 diabetes mellitus; settings: Day 15; for Glycoalbumin, AMD (95% CI): adjusted mean difference to placebo; for Body weight, mean change from baseline / Glycoalbumin, mean change from baseline: mean ± SD
# Summary of the method: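 Glycoalbumin and body weight were taken as change from baseline to day 15. Differences from placebo came from an analysis of covariance with baseline as covariate, with 95% CI. Analysed in patients with day-14 pharmacodynamic data.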
# [4] = Pharmacokinetics of ipragliflozin; settings: human, plasma, oral, AUC24h, day 14, mean ± SD
# Summary of the method: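 Patients were hospitalized days −2 to 3 and days 13 to 15. […] The analysis set was patients dosed with at least one drug-concentration sample.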
# [5] = test system: Japanese patients with type 1 diabetes mellitus; assay: Safety: serum ketone levels; settings: for Blood ketone body in patient with AE blood ketone body increased: person; for Mean (SD) change in total serum ketones: baseline until end of treatment
# Summary of the method: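 Total serum ketones, acetoacetic acid and 3-hydroxybutyric acid were measured at screening, predose on treatment days 1 (baseline), 2, 3, 14 and 15, and in the post-treatment period. Ketone increases were reported as adverse events.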
smiles,measurement,setting,value
OC[C@H]1O[C@@H](c2ccc(F)c(Cc3cc4ccccc4s3)c2)[C@H](O)[C@@H](O)[C@@H]1O [ipragliflozin],"Total daily insulin dose, % change from baseline (SD)",[1]; 25 mg/day,−14.77 ± 14.04%
same,"Total daily insulin dose, % change from baseline (SD)",[1]; 50 mg/day,−18.40 ± 12.49%
same,"Total daily insulin dose, % change from baseline (SD)",[1]; 100 mg/day,−19.25 ± 16.77%
same,"Hypoglycaemia, Asymptomatic",[2]; 25 mg/day (n = 10),10 (100.0) patients (%)
same,"Hypoglycaemia, Asymptomatic, number of events",[2]; 25 mg/day (n = 10),44 events
same,"Hypoglycaemia, Documented symptomatic",[2]; 25 mg/day (n = 10),8 (80.0) patients (%)
same,"Hypoglycaemia, Documented symptomatic, number of events",[2]; 25 mg/day (n = 10),58 events
same,"Hypoglycaemia, Drug‐related",[2]; 25 mg/day (n = 10),10 (100.0) patients (%)
same,"Hypoglycaemia, Drug‐related, number of events",[2]; 25 mg/day (n = 10),83 events
same,"Hypoglycaemia, Major",[2]; 25 mg/day (n = 10),0 patients (%)
same,"Hypoglycaemia, Mild, number of events",[2]; 25 mg/day (n = 10),102 events
same,"Hypoglycaemia, Moderate",[2]; 25 mg/day (n = 10),1 (10.0) patients (%)
same,"Hypoglycaemia, Moderate, number of events",[2]; 25 mg/day (n = 10),1 events
same,"Hypoglycaemia, Probable symptomatic",[2]; 25 mg/day (n = 10),0 patients (%)
same,"Hypoglycaemia, Relative",[2]; 25 mg/day (n = 10),1 (10.0) patients (%)
same,"Hypoglycaemia, Relative, number of events",[2]; 25 mg/day (n = 10),1 events
same,"Hypoglycaemia, Serious",[2]; 25 mg/day (n = 10),0 patients (%)
same,"Hypoglycaemia, Severe",[2]; 25 mg/day (n = 10),0 patients (%)
same,TEAE Beta 2 microglobulin increased,[2]; 25 mg/day (n = 10),1 (10.0) patients (%)
same,TEAE Blood bilirubin increased,[2]; 25 mg/day (n = 10),1 (10.0) patients (%)
same,TEAE Blood ketone body increased,[2]; 25 mg/day (n = 10),1 (10.0) patients (%)
same,TEAE Constipation,[2]; 25 mg/day (n = 10),0 patients (%)
same,TEAE Decreased appetite,[2]; 25 mg/day (n = 10),0 patients (%)
same,TEAE Gastroenteritis,[2]; 25 mg/day (n = 10),1 (10.0) patients (%)
same,TEAE Headache,[2]; 25 mg/day (n = 10),0 patients (%)
same,TEAE Hemorrhoidal hemorrhage,[2]; 25 mg/day (n = 10),0 patients (%)
same,TEAE Hyperglycaemia,[2]; 25 mg/day (n = 10),0 patients (%)
same,TEAE Hypoglycaemia,[2]; 25 mg/day (n = 10),10 (100.0) patients (%)
same,"TEAE Hypoglycaemia, number of events",[2]; 25 mg/day (n = 10),103 events
same,TEAE Nasopharyngitis,[2]; 25 mg/day (n = 10),1 (10.0) patients (%)
same,TEAE Overall,[2]; 25 mg/day (n = 10),10 (100.0) patients (%)
same,TEAE Papule,[2]; 25 mg/day (n = 10),0 patients (%)
same,TEAE Pollakiuria,[2]; 25 mg/day (n = 10),0 patients (%)
same,TEAE Pyrexia,[2]; 25 mg/day (n = 10),0 patients (%)
same,TEAE Upper respiratory tract infection,[2]; 25 mg/day (n = 10),0 patients (%)
same,TEAE Urine ketone body present,[2]; 25 mg/day (n = 10),0 patients (%)
same,TEAE Vomiting,[2]; 25 mg/day (n = 10),0 patients (%)
same,"Hypoglycaemia, Asymptomatic",[2]; 50 mg/day (n = 12),9 (75.0) patients (%)
same,"Hypoglycaemia, Asymptomatic, number of events",[2]; 50 mg/day (n = 12),34 events
same,"Hypoglycaemia, Documented symptomatic",[2]; 50 mg/day (n = 12),11 (91.7) patients (%)
same,"Hypoglycaemia, Documented symptomatic, number of events",[2]; 50 mg/day (n = 12),96 events
same,"Hypoglycaemia, Drug‐related",[2]; 50 mg/day (n = 12),12 (100.0) patients (%)
same,"Hypoglycaemia, Drug‐related, number of events",[2]; 50 mg/day (n = 12),122 events
same,"Hypoglycaemia, Major",[2]; 50 mg/day (n = 12),0 patients (%)
same,"Hypoglycaemia, Mild, number of events",[2]; 50 mg/day (n = 12),141 events
same,"Hypoglycaemia, Moderate",[2]; 50 mg/day (n = 12),1 (8.3) patients (%)
same,"Hypoglycaemia, Moderate, number of events",[2]; 50 mg/day (n = 12),3 events
same,"Hypoglycaemia, Probable symptomatic",[2]; 50 mg/day (n = 12),3 (25.0) patients (%)
same,"Hypoglycaemia, Probable symptomatic, number of events",[2]; 50 mg/day (n = 12),3 events
same,"Hypoglycaemia, Relative",[2]; 50 mg/day (n = 12),4 (33.3) patients (%)
same,"Hypoglycaemia, Relative, number of events",[2]; 50 mg/day (n = 12),11 events
same,"Hypoglycaemia, Serious",[2]; 50 mg/day (n = 12),0 patients (%)
same,"Hypoglycaemia, Severe",[2]; 50 mg/day (n = 12),0 patients (%)
same,TEAE Beta 2 microglobulin increased,[2]; 50 mg/day (n = 12),0 patients (%)
same,TEAE Blood bilirubin increased,[2]; 50 mg/day (n = 12),0 patients (%)
same,TEAE Blood ketone body increased,[2]; 50 mg/day (n = 12),1 (8.3) patients (%)
same,TEAE Constipation,[2]; 50 mg/day (n = 12),1 (8.3) patients (%)
same,TEAE Decreased appetite,[2]; 50 mg/day (n = 12),1 (8.3) patients (%)
same,TEAE Gastroenteritis,[2]; 50 mg/day (n = 12),0 patients (%)
same,TEAE Headache,[2]; 50 mg/day (n = 12),0 patients (%)
same,TEAE Hemorrhoidal hemorrhage,[2]; 50 mg/day (n = 12),0 patients (%)
same,TEAE Hyperglycaemia,[2]; 50 mg/day (n = 12),1 (8.3) patients (%)
same,TEAE Hypoglycaemia,[2]; 50 mg/day (n = 12),12 (100.0) patients (%)
same,"TEAE Hypoglycaemia, number of events",[2]; 50 mg/day (n = 12),144 events
same,TEAE Nasopharyngitis,[2]; 50 mg/day (n = 12),1 (8.3) patients (%)
same,TEAE Overall,[2]; 50 mg/day (n = 12),12 (100.0) patients (%)
same,TEAE Papule,[2]; 50 mg/day (n = 12),1 (8.3) patients (%)
same,TEAE Pollakiuria,[2]; 50 mg/day (n = 12),1 (8.3) patients (%)
same,TEAE Pyrexia,[2]; 50 mg/day (n = 12),1 (8.3) patients (%)
same,TEAE Upper respiratory tract infection,[2]; 50 mg/day (n = 12),0 patients (%)
same,TEAE Urine ketone body present,[2]; 50 mg/day (n = 12),1 (8.3) patients (%)
same,TEAE Vomiting,[2]; 50 mg/day (n = 12),1 (8.3) patients (%)
same,"Hypoglycaemia, Asymptomatic",[2]; 100 mg/day (n = 10),9 (90.0) patients (%)
same,"Hypoglycaemia, Asymptomatic, number of events",[2]; 100 mg/day (n = 10),60 events
same,"Hypoglycaemia, Documented symptomatic",[2]; 100 mg/day (n = 10),7 (70.0) patients (%)
same,"Hypoglycaemia, Documented symptomatic, number of events",[2]; 100 mg/day (n = 10),25 events
same,"Hypoglycaemia, Drug‐related",[2]; 100 mg/day (n = 10),9 (90.0) patients (%)
same,"Hypoglycaemia, Drug‐related, number of events",[2]; 100 mg/day (n = 10),77 events
same,"Hypoglycaemia, Major",[2]; 100 mg/day (n = 10),0 patients (%)
same,"Hypoglycaemia, Mild, number of events",[2]; 100 mg/day (n = 10),85 events
same,"Hypoglycaemia, Moderate",[2]; 100 mg/day (n = 10),0 patients (%)
same,"Hypoglycaemia, Probable symptomatic",[2]; 100 mg/day (n = 10),0 patients (%)
same,"Hypoglycaemia, Relative",[2]; 100 mg/day (n = 10),0 patients (%)
same,"Hypoglycaemia, Serious",[2]; 100 mg/day (n = 10),0 patients (%)
same,"Hypoglycaemia, Severe",[2]; 100 mg/day (n = 10),0 patients (%)
same,TEAE Beta 2 microglobulin increased,[2]; 100 mg/day (n = 10),0 patients (%)
same,TEAE Blood bilirubin increased,[2]; 100 mg/day (n = 10),0 patients (%)
same,TEAE Blood ketone body increased,[2]; 100 mg/day (n = 10),2 (20.0) patients (%)
same,TEAE Constipation,[2]; 100 mg/day (n = 10),0 patients (%)
same,TEAE Decreased appetite,[2]; 100 mg/day (n = 10),0 patients (%)
same,TEAE Gastroenteritis,[2]; 100 mg/day (n = 10),0 patients (%)
same,TEAE Headache,[2]; 100 mg/day (n = 10),0 patients (%)
same,TEAE Hemorrhoidal hemorrhage,[2]; 100 mg/day (n = 10),0 patients (%)
same,TEAE Hyperglycaemia,[2]; 100 mg/day (n = 10),0 patients (%)
same,TEAE Hypoglycaemia,[2]; 100 mg/day (n = 10),9 (90.0) patients (%)
same,"TEAE Hypoglycaemia, number of events",[2]; 100 mg/day (n = 10),85 events
same,TEAE Nasopharyngitis,[2]; 100 mg/day (n = 10),0 patients (%)
same,TEAE Overall,[2]; 100 mg/day (n = 10),9 (90.0) patients (%)
same,TEAE Papule,[2]; 100 mg/day (n = 10),0 patients (%)
same,TEAE Pollakiuria,[2]; 100 mg/day (n = 10),0 patients (%)
same,TEAE Pyrexia,[2]; 100 mg/day (n = 10),0 patients (%)
same,TEAE Upper respiratory tract infection,[2]; 100 mg/day (n = 10),1 (10.0) patients (%)
same,TEAE Urine ketone body present,[2]; 100 mg/day (n = 10),1 (10.0) patients (%)
same,TEAE Vomiting,[2]; 100 mg/day (n = 10),0 patients (%)
same,"Deaths, serious TEAEs, TEAEs leading to discontinuation","[2]; 25, 50, 100 mg/day for 14 days","no deaths, other serious TEAEs, or TEAEs leading to discontinuation"
same,Ketoacidosis,"[2]; 25, 50, 100 mg/day for 14 days",no ketoacidosis was observed
same,"Glycoalbumin, AMD (95% CI)",[3]; 25 mg/day,"−2.17% and −2.17 (−3.84, −0.51) %"
same,"Body weight, mean change from baseline",[3]; 25 mg/day,-0.83 ± 0.48 kg
same,"Glycoalbumin, mean change from baseline",[3]; 25 mg/day,−2.67 ± 2.30%
same,"Glycoalbumin, AMD (95% CI)",[3]; 50 mg/day,"−2.03% and −2.03 (−3.58, −0.48) %"
same,"Body weight, mean change from baseline",[3]; 50 mg/day,-1.18 ± 1.06 kg
same,"Glycoalbumin, mean change from baseline",[3]; 50 mg/day,−2.53 ± 1.52%
same,"Body weight, mean change from baseline",[3]; 100 mg/day,-0.94 ± 0.89 kg
same,"Glycoalbumin, mean change from baseline",[3]; 100 mg/day,−2.95 ± 2.24%
same,AUC(0-t),"[4]; 25 mg/day, 25 mg/day",2510 ± 495 ng·h/mL
same,AUC(0-t),"[4]; 50 mg/day, 50 mg/day",5790 ± 1130 ng·h/mL
same,Blood ketone body in patient with AE blood ketone body increased,"[5]; 25 mg group, day 15, 24 hours postdose",991 µmol/L
same,Mean (SD) change in total serum ketones,[5]; 25 mg/day,173.38 (267.48) μmol/L
same,Blood ketone body in patient with AE blood ketone body increased,"[5]; 50 mg group, day 15, 24 hours postdose",968 µmol/L
same,Mean (SD) change in total serum ketones,[5]; 50 mg/day,357.07 (294.41) μmol/L
same,Blood ketone body in patient with AE blood ketone body increased,"[5]; 100 mg group, day 2, predose",1200 µmol/L
same,Blood ketone body in patient with AE blood ketone body increased,"[5]; 100 mg group, day 15, 24 hours postdose",1770 µmol/L
same,Mean (SD) change in total serum ketones,[5]; 100 mg/day,233.18 (387.35) μmol/L
